Assay outcomes: PubChem BioAssay, The Scripps Research Institute Molecular Screening Center
An excerpt weighted towards active compounds, which were near 2.3% of everything screened.
OXTR potentiate – potentiates the human oxytocin receptor response; activation, % at 3 µM; CHO-OTR cells, Fluo-8 calcium fluorescence, potentiator mode; 0% = oxytocin EC15, 100% = EC100; hit rate 0.061% among 320,000; P30559;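 active means activation above that plate's cutoff, the mean activation of tested compounds plus 3 SD, cut at about 6.6% in these data, passing the limit was not always enough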;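 further: 100% uses oxytocin at 75 nM as the full agonist control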
Target sequence (P30559 whole entry, looked up): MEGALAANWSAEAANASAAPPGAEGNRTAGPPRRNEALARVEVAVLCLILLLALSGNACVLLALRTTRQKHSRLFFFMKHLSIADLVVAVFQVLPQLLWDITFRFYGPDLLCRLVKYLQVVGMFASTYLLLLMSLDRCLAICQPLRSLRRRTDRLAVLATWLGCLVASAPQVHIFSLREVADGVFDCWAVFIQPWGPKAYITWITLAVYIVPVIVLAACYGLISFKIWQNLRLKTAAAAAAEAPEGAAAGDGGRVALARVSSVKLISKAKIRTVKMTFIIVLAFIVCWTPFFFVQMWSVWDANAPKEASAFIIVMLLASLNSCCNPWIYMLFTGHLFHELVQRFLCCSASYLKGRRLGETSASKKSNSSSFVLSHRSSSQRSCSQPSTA
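Material: human OTR in CHO cells. Compound: 3.0 µM, one dose. Timing: compound 6 min at room temperature before oxytocin, 100 s read. Evaluation: % activation of max/min ratio relative to oxytocin controls. Replication: single well per compound, singlicate. Signal: Fluo-8 calcium dye fluorescence.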
OXTR agonist – human OXTR agonism. CHO-OTR cells, Fluo-8 calcium fluorescence; normalized: DMSO 0%, oxytocin 100%. activation, % at 3 µM. hit rate 0.32% among 320,000;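 active means activation above the mean of all tested compounds plus 3 SD, cutoff set per screening run, cut at about 20% in these data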;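 further: peak over basal fluorescence ratio from a 100 s FLIPR kinetic read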
V1aR counter – V1a receptor agonism, counter-screen for OXTR agonists; P37288; CHO-V1R cells, Fluo-8 calcium fluorescence, agonist mode; 0% DMSO, 100% 3 nM vasopressin; activation, % at 3 µM; hit rate 0.25% among 320,000;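 active means activation above the mean activation of all tested compounds plus 3 SD, per screening run, cut at about 20% in these data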;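 further: signal is peak over basal fluorescence ratio across a 100 second FLIPR read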
TAAR1 antagonist – human TAAR1 antagonism | hit rate 1.5% among 360,000 | Q96RJ0 | CHO RD-HGA16 TAAR1, Fluo-8 calcium fluorescence, antagonist | AID 624466 | inhibition, % at 3 µM;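 active means inhibition above a per-plate cutoff, the mean inhibition of test compounds on that plate plus 3 SD, cut at about 49% in these data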;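 further: 0% = DMSO plus EC80 beta-PEA response and 100% = DMSO alone without agonist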
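Test system: RD-HGA16 CHO cells with stable hTAAR1 and Gα16 / Probe or stimulus: EC80 β-phenethylamine stimulus / Times: seeding 17-24 h prior, 75-min 37 °C, 30-min RT dye loading / Detection: Fluo-8 calcium-sensitive fluorescence / Read-out basis: % inhibition scaled between DMSO and EC80 PEA controls / Repeats: singlicate, one well per test compound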
TAAR1 agonist – human TAAR1 agonism. activation, % at 3 µM. Q96RJ0. hit rate 0.99% among 360,000. AID 624467. CHO RD-HGA16 TAAR1, Fluo-8 calcium fluorescence; vehicle wells 0%, saturating PEA agonist 100%;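 active means activation above the mean activation of all test compounds in the run plus 3 SD, cut at about 38% in these data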
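Test system: RD-HGA16 (CHO) cells co-expressing Gα16 and hTAAR1; dosing: one-point dosing at 3 µM (nominal); timing: 17-24 h seeding, 75 min 37 °C dye, 30 min RT; signal: kinetic Fluo-8 calcium fluorescence; read-out basis: % activation relative to PEA EC100 response; controls: DMSO and PEA EC100; replicates: n 1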
The depositor's hits bear a star; . = not tested or not shown.

SMILES | OXTR potentiate | OXTR agonist | V1aR counter | TAAR1 antagonist | TAAR1 agonist
Cc1cc(OCc2cc(C(=O)N3CCN(CC4CC4)CC3)no2)cc(C)c1Cl | -7 | 5 | 11 | -6 | 4
CCCCC/C=C\C/C=C\C/C=C\C/C=C\CCCC(=O)O | 9.6* | -1 | -1 | . | .
CCOc1ccc(C(C)=O)cc1COC(=O)c1ccc2c(c1)NC(=O)CS2 | -10 | 5 | 5 | 52* | 11
C=CCN(c1ccccc1)S(=O)(=O)c1cccc(C(=O)NCC(c2ccccc2OC)N2CCCC2)c1 (centres undefined) | 2 | -3 | 0 | -37 | 0
Cc1ccc(S(=O)(=O)N2CCOCC2)cc1C(=O)NC(=S)N1CC(C)CC(C)C1 (centres undefined) | -7 | -1 | 0 | -2 | 39*
Cc1ccc(OCC(=O)Nc2ccncc2)cc1C | . | . | . | -4 | 5
Cc1noc(C)c1CN(C(=S)NC1CC1)c1ccccc1 | 1 | 1 | 0 | -9 | 2
FC(F)(F)c1ccccc1Cc1c(-c2cccc(Cl)c2)nc2ccc(Cl)cn12 | . | . | . | -6 | 1
Cc1ccc(-c2c(C(=O)N/N=C/c3cccc(Cl)c3)nnn2-c2nonc2N)cc1 | -12 | 2 | 1 | 35 | 4
O=C(c1cnc(N2CCN(c3ccccn3)CC2)c2ccccc12)N1CCN(c2cccc(Cl)c2)CC1 | -8 | 2 | 4 | 60* | 11
CC(=O)N(C)c1ccc(NC(=O)Nc2ccc(C)c(C)c2)cc1 | -12 | 2 | 2 | 58* | 34
CCCCC[C@@H](/C=C/C1C(=O)C=C[C@H]1C/C=C\CCCC(=O)OC)OC(C)=O (some centres undefined) | . | . | . | 50* | 4
COc1ccc(-c2nn(-c3ccccc3)cc2/C=N/NC(=O)c2ccc(Br)o2)cc1 | -14 | 2 | 2 | 61* | 18
O=C(c1cc(=O)[nH]c2ccccc12)N1CCN(S(=O)(=O)c2ccc(Cl)cc2)CC1 | 5 | 0 | 0 | 59* | 30
O=C(Nn1c(O)c(C=C2N=c3ccccc3=N2)sc1=S)c1cccc(Cl)c1 | -6 | 1 | 1 | 52* | 31
COCC(C)NC(=O)CSc1nc2ccccc2c(=O)n1CCc1ccc(S(N)(=O)=O)cc1 (centres undefined) | 0 | 1 | 2 | 54* | 13
Cc1ccnc2nc(C(=O)NC3=NCCS3)nn12 | -14 | 1 | 0 | 8 | 9
Cc1cccc(C)c1-n1c(C)cc(/C=N\Nc2ccc([N+](=O)[O-])cn2)c1C | -6 | 1 | 2 | 51* | 15
COCCN1Cc2cccc(C(=O)Nc3cccc(-c4nc5ccccc5[nH]4)c3)c2C1=O | -6 | -1 | 0 | 61* | 6
CC(C)(C)OC(=O)N1CCCC(C(=O)Nc2ccc(C(=O)N3CCCCC3)cc2)C1 (centres undefined) | -3 | 3 | 2 | 6 | 7
COc1ccc(/C=N/NC(=O)c2ccoc2C)cc1COc1c(C)cccc1C | -17 | 3 | 3 | 68* | 6
COC(=O)C1=C(C)N(c2cccc(C)c2)C(=O)/C1=C\c1cccs1 | -8 | -2 | 0 | -3 | 48*
Oc1ccc2sc(-c3ccccc3O)c(-c3ccc(OCCN4CCCCC4)cc3)c2c1 | . | . | . | 53* | 39*
COc1ccccc1C(=O)NC(CCSC)C(=O)NCCCSc1ccccc1 (centres undefined) | -4 | -2 | -1 | 13 | 0
O=C(Nc1ccc([N+](=O)[O-])cc1)c1cc2ccccc2nc1Cl | -7 | 6 | 8 | 51* | 9
SMILES | OXTR potentiate | OXTR agonist | V1aR counter | TAAR1 antagonist | TAAR1 agonist
COC(=O)c1ccccc1OCc1cc(=O)oc2ccc(C)cc12 | . | . | . | 3 | 2
COc1ccc(CNc2ncc(-c3ccccc3)n2C)c2ccccc12 | -8 | 4 | 2 | -14 | 11
COc1cc(-c2noc(C)c2C#CCO)cc(OC)c1OC | -8 | 0 | -1 | -15 | 5
O=C(CSc1nc2c(cnn2-c2ccc(F)cc2)c(=O)[nH]1)N1N=C(c2cccs2)CC1c1ccc(F)cc1 (centres undefined) | . | . | . | -16 | 5
COc1cc(C(=O)NNC(=S)NC(=O)/C=C/c2ccccc2)cc(OC)c1OC | -11 | 1 | 4 | 23 | 39*
Cc1ccc(-n2ncc3c(N4CCN(c5ccccc5)CC4)ncnc32)c(C)c1 | -7 | 5 | 4 | 62* | 12
C[C@@]12C(=O)N(c3ccccc3)C(=O)N1[C@@H]1c3ccccc3OC[C@@H]1[C@H]2c1ccccc1 | -8 | -2 | 0 | 55* | 6
COc1ccccc1N1CCN(C(=O)C2CCCN(S(=O)(=O)c3ccc4c(c3)CCCN4C(C)=O)C2)CC1 (centres undefined) | -23 | 7 | 7 | 68* | 15
Cc1ccc(S(=O)(=O)N(CC(=O)Nc2ccccc2C(=O)O)c2ccccc2C)cc1 | -9 | -1 | 0 | 5 | 4
CCCNC(=O)C1CC2Cn3c(nc4ccccc43)C2N1C (centres undefined) | -3 | 0 | 1 | 12 | 10
COc1ccc(OC2C(=O)N(Cc3ccc4c(c3)OCO4)C2c2sccc2C)cc1 (centres undefined) | -10 | 1 | 1 | 50* | 3
CN1CCC(Oc2ccc(Sc3ccccc3)cc2)CC1 | -9 | 22* | 11 | -4 | 17
CC(=O)Nc1cccc(C(=O)N/N=C/c2ccccc2F)c1 | -9 | 1 | 0 | 10 | 5
COc1ccc(N2CCN(c3ncnc4c3cnn4-c3ccc(C)cc3C)CC2)cc1 | -11 | 6 | 5 | 18 | 1
Cc1cc(/C=N/NC(N)=S)c(O)c(/C=N/NC(N)=S)c1 | -1 | 12 | 20 | 9 | 50*
O=C(NCC1CCCCC1)c1cc(S(=O)(=O)N2CCOCC2)ccc1F | -1 | 1 | 1 | -26 | 39*
CCOC(=O)COc1ccc(S(=O)(=O)Nc2ccc(C)cc2)cc1 | -12 | 16 | 13 | 7 | 50*
COC(=O)c1c(NS(=O)(=O)c2ccc3ccccc3c2)sc2c1CCCC2 | -9 | -2 | 0 | 26 | 9
c1ccc2c(CCNc3ncnc4nc[nH]c34)c[nH]c2c1 | -11 | 9 | 7 | 59* | 10
COc1cc2cc(C(=O)NCCc3c[nH]c4ccccc34)c(N)nc2cc1OC | . | . | . | 70* | 52*
C=CC[C@@H](CC(=O)N[C@H](CO)Cc1ccccc1)C(=O)N[C@@H](COC(=O)[C@H](CC=C)CC(=O)OC(C)(C)C)Cc1ccccc1 | -7 | -2 | -1 | 50* | 13
O=c1nccc(N/N=C/c2cccc(O)c2)[nH]1 | 2 | 2 | 0 | -14 | 40*
COc1ccc(C(=O)NCC(c2ccc3c(c2)OCO3)N2CCN(c3ccc(OC)cc3)CC2)cc1 (centres undefined) | -15 | -2 | -1 | -21 | -1
